HTR2A ag: activates the mouse 5-HT2A serotonin receptor; P35363; CHO-K1 mHTR2A beta-arrestin complementation, luminescence; percent of 30 µM serotonin response; activation, % at 7.6 µM; actives 0.66% (n = 360,000);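 active means activation above a run cutoff, the mean activation of all tested compounds plus 3 SD, cut at about 14% in these data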
TAAR1 agonist: human TAAR1 agonism; activation, % at 3 µM; AID 624467; actives 0.99% (n = 360,000); Q96RJ0; CHO RD-HGA16 TAAR1, Fluo-8 calcium fluorescence; vehicle wells 0%, saturating PEA agonist 100%;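 active means activation above the mean activation of all test compounds in the run plus 3 SD, cut at about 38% in these data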
Target sequence (Q96RJ0 whole entry, looked up): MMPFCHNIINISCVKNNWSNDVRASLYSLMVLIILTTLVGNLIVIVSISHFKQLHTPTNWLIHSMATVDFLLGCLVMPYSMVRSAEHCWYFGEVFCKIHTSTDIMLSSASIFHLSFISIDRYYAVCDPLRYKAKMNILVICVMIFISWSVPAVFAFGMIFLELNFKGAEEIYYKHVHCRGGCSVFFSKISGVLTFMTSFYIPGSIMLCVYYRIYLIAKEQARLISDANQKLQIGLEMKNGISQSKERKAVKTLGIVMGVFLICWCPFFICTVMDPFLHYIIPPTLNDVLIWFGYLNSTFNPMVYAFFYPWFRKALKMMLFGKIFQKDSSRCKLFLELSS
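Signal – calcium-sensitive Fluo-8 signal, excitation 470-495, emission 515-575 nm · System – RD-HGA16 (CHO) cells co-expressing Gα16 and hTAAR1 · Incubation – 17-24 h seeding, 75 min 37 °C dye, 30 min RT · Compound dosing – 3 µM single concentration · Repeats – no replicates (n 1)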
TAAR1 antag: antagonists of human TAAR1. CHO RD-HGA16 TAAR1, Fluo-8 calcium fluorescence, antagonist. inhibition, % at 3 µM. actives 1.5% (n = 360,000). AID 624466;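 active means inhibition above a per-plate cutoff, the mean inhibition of test compounds on that plate plus 3 SD, cut at about 49% in these data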
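test system = CHO RD-HGA16 cells bearing hTAAR1 | replication = singlicate | controls = DMSO-only wells and EC80 β-PEA-stimulated wells | reagent = EC80 β-phenethylamine stimulus | read-out basis = percent inhibition of PEA-evoked calcium signal, max/basal emission ratio | schedule = seeding 17-24 h prior, 75-min 37 °C, 30-min RT dye loading | signal = kinetic Fluo-8 calcium fluorescence measurement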
MC4R ag barr: activates human MC4R beta-arrestin recruitment. U2OS MC4R beta-arrestin complementation, luminescence; percent of melanotan II response, DMSO zero. activation, % at 8.9 µM. actives 0.98% (n = 360,000). AID 540308;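 active means activation above a per-plate cutoff, the mean activation of sample wells on that plate plus 3 SD, cut at about 8% in these data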
Target sequence (P32245 whole entry, looked up): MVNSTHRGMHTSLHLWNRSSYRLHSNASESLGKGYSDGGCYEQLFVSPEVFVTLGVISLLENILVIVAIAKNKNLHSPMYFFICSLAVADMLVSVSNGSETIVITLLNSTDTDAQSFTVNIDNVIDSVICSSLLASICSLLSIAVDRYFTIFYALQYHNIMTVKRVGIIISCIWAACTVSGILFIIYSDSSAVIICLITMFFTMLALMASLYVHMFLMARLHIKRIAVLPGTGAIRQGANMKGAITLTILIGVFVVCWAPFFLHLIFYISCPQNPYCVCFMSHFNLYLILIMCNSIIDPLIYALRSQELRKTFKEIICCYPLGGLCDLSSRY
MC4R antagonist: human MC4R antagonism in cAMP assay | P32245 | MC4R-expressing cells, MTII-stimulated cAMP, LANCE TR-FRET | inhibition, % at 6.5 µM | actives 0.48% (n = 360,000) | AID 540295;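 active means inhibition above its plate's cutoff, the mean of tested wells on that plate plus 3 SD, cut at about 29% in these data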
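Assay system: human MC4R-expressing U2OS cells; reagent: Melanotan II stimulation of cells; dosing: 6.5 µM single dose; timing: compound 30 min, challenge 1 h, detection 1 h; signal: TR-FRET cAMP assay; replicates: one well per compound, no replicates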
B2AR ag: activates human beta-2 adrenergic receptor causing internalization. P07550. Am2.2-beta2AR cells, FAP receptor internalization, flow cytometry. response, % (no concentration beside the values). actives 0.43% (n = 340,000);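 active means response above a set limit, near 3 SD of response in nonfluorescent compounds, cut at about 42% in these data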
TAAR1 nonsel count: nonselective antagonist in TAAR1 antagonist counter-screen. counterscreen cell line, calcium fluorescence, antagonist mode. inhibition, % at 3 µM. shares compounds with TAAR1 antag. actives 77% (n = 2,400). AID 651780; in the data active means inhibition above about 22%;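 further: CHO-Ga16 host cells stimulated with ATP at an EC80 level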
TAAR1 ant conf: human TAAR1 antagonism, confirmed; shares compounds with TAAR1 antag; TAAR1-expressing cells, fluorescence antagonist read-out; inhibition, % at 3 µM; actives 40% (n = 2,400); AID 651785; in the data active means inhibition above about 49%;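 further: CHO-Ga16 host cells challenged with agonist PEA near its EC80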
Ga16 nonsel ag: counter-screen for TAAR1 antagonists: nonselective Ga16 agonists. shares compounds with TAAR1 antag. Ga16-expressing cells, calcium fluorescence, agonist counterscreen. activation, % at 3 µM. actives 18% (n = 2,400). AID 651953; in the data active means activation above about 12%
TAAR1 ag count: activates human TAAR1 in antagonist counter-screen; activation, % at 3 µM; shares compounds with TAAR1 antag; actives 2% (n = 2,400); hTAAR1 cell line, fluorescence activation, agonist mode; in the data active means activation above about 37%;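 further: CHO cells stably expressing TAAR1 with calcium dye readout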
Hits are given with their value; – = inactive; · = no result shown. The list is not random: actives were taken first. Their share in the collection is about 4.3%.

SMILES	HTR2A ag	TAAR1 agonist	TAAR1 antag	MC4R ag barr	MC4R antagonist	B2AR ag	TAAR1 nonsel count	TAAR1 ant conf	Ga16 nonsel ag	TAAR1 ag count
COc1ccc(C(=O)N/N=C/c2ccc3cccc(OCc4ccccc4)c3n2)cc1	–	–	60	–	–	–	27	53	–	–
CC1(C)C(=O)Nc2ccccc2N1C(=O)COC(=O)c1cc(S(C)(=O)=O)ccc1Cl	–	–	–	–	–	–	·	·	·	·
NC(=O)C1CC(=O)N(c2ccc(OCc3ccc(Cl)c(Cl)c3)cc2)C1 (configuration not stated)	–	–	–	–	–	·	·	·	·	·
CC1(C(=O)OCC(=O)Nc2nc(-c3ccc(F)c(F)c3)cs2)CC1(Cl)Cl (configuration not stated)	–	–	87.8	–	–	–	48.8	76.0	–	–
Cc1cccc(Cn2nc(C(C)(C)C)cc2C(=O)Nc2ccc(F)cc2)c1	–	–	70	8.5	–	–	31	–	–	–
O=C(C1=C[C@H](c2coc3ccccc3c2=O)C[C@H](OCc2ccc(CO)cc2)O1)N1CCN(Cc2ccc3c(c2)OCO3)CC1	–	–	49	–	–	–	–	–	–	–
Cc1cc(Nc2ccccc2)nc(-c2ccccc2O)n1	–	–	–	–	–	–	·	·	·	·
COc1ccc(-n2nc3c(N4CCC(C(=O)NCCc5ccccc5C)CC4)nnc(C)c3c2C)cc1	–	·	·	–	–	–	·	·	·	·
COc1ccc(CCC(=O)NCCS(=O)(=O)N2CCN(c3ccc(OC)cc3)CC2)cc1	–	–	62.2	–	–	–	28.9	54.0	15.3	–
COc1cccc(NC(=O)N2CCCC2C(=O)Nc2cc(C)ccc2OC)c1 (configuration not stated)	–	–	–	–	–	–	·	·	·	·
COc1ccc(-c2c(C(=O)c3ccc(Br)cc3)[nH]c(N)c2C(=O)c2ccccc2)cc1OC	–	–	60	·	·	·	–	–	–	–
CSCCC(NC(=O)c1ccccc1Br)C(=O)NCC(c1ccco1)N1CCCCC1 (configuration not stated)	–	–	–	–	–	–	·	·	·	·
COCCn1c(SCC(=O)Nc2ccccc2OC)nc2c(oc3ccccc32)c1=O	–	–	52	–	–	–	–	–	–	–
COc1ccc(-c2csc(NC(=O)c3cccc(N4C(=O)CCC4=O)c3)n2)cc1OC	–	–	65.1	–	–	–	–	–	–	–
CCCCN(CCCC)S(=O)(=O)c1ccc(SCC(=O)OCC)c([N+](=O)[O-])c1	–	–	–	–	–	–	·	·	·	·
COc1cc(/C=C2\C(=N)N3N=C(S(C)(=O)=O)SC3=NC2=O)ccc1OCCOc1ccccc1C	–	–	–	–	–	–	·	·	·	·
C[C@@H]1NS(=O)(=O)c2ccc(F)cc2O[C@@H]1c1ccccc1	·	–	–	·	·	·	·	·	·	·
NC(=O)C1CCN(c2ncnc3c2c(-c2ccccc2)cn3-c2ccccc2)CC1	–	–	64	–	–	–	25	–	–	–
O=C(CSCc1ccc(Cl)cc1Cl)Nc1ccc(O)cc1C(=O)O	–	–	–	–	–	–	·	·	·	·
O=C(N/N=C/c1ccc2cccc(OCc3ccccc3)c2n1)c1ccc(Br)cc1	–	–	62	–	–	–	–	–	–	–
COc1ccc(C)cc1NC(=O)Nc1cccc(C)c1	–	–	–	–	–	–	·	·	·	·
COc1nc(N/N=C/c2ccc(-c3ccccc3[N+](=O)[O-])o2)nc(N2CCOCC2)n1	–	–	64	–	–	–	–	–	12	–
CCC(C)n1c(NC(=O)c2ccccc2)c(C#N)c2nc3ccccc3nc21 (configuration not stated)	–	–	54	–	–	–	28	–	–	–
Cc1ccc(S(=O)(=O)N2CCOCC2)cc1C(=O)NCCN1C(=O)S/C(=C\c2ccccc2Cl)C1=O	–	–	67	–	–	–	37	52	14	–
O=C(c1ccco1)N1CCN(C(=O)c2ccc(CS(=O)c3ccc(Br)cc3)o2)CC1 (configuration not stated)	–	–	–	–	–	·	·	·	·	·
SMILES	HTR2A ag	TAAR1 agonist	TAAR1 antag	MC4R ag barr	MC4R antagonist	B2AR ag	TAAR1 nonsel count	TAAR1 ant conf	Ga16 nonsel ag	TAAR1 ag count
O=C(Nc1cc(-c2nc3ncccc3o2)ccc1Cl)c1cccs1	–	–	60.1	–	–	–	–	–	–	–
COc1ccccc1N1CCN(Cc2ccc(-c3ccccc3[N+](=O)[O-])o2)CC1	–	–	88	–	–	–	28	55	–	–
Cc1ccccc1NC(=O)c1sc2nc3c(c(-c4ccco4)c2c1N)CCC3	–	–	–	–	–	–	·	·	·	·
O=C(NCc1cccs1)C1CCC(CNS(=O)(=O)c2ccc(Br)s2)CC1 (configuration not stated)	–	–	57	–	–	–	–	53	–	39
CC(C)(C)c1cc(C(=O)N/N=C/c2ccc(-c3ccccc3[N+](=O)[O-])o2)n[nH]1	–	–	63.2	–	–	–	26.9	53.5	–	–
Cc1ccc(C)n1-c1ccc(N2CCOCC2)c([N+](=O)[O-])c1	–	–	–	–	–	–	·	·	·	·
CCN(CC(=O)Nc1ccc(NC(C)=O)cc1)C(=O)c1ccccc1Sc1ccccc1C#N	–	–	51	–	–	–	27	–	–	–
CCN(CC(=O)Nc1ccc(NC(C)=O)cc1)C(=O)c1cc(-c2ccccc2)nn1-c1ccccc1	–	–	–	–	–	–	·	·	·	·
COc1ccc(NS(=O)(=O)c2cc(NC(=O)c3cnccn3)ccc2OC)cc1Br	–	–	–	–	–	–	·	·	·	·
CC1Nc2ncnc(N3CCN(c4ccccc4)CC3)c2N(Cc2ccc(Cl)cc2)C1=O (configuration not stated)	–	–	53	–	–	–	22	–	–	–
O=C(c1cc(-c2ccncc2)nc2ccc(Cl)cc12)N1CCN(Cc2ccc3c(c2)OCO3)CC1	–	–	58	–	–	–	32	53	–	–
CCOc1ccccc1CNC(=O)CCc1cn(CC)c2ccccc12	–	–	–	–	–	–	·	·	·	·
NC(=O)c1ccsc1NC(=O)COC(=O)/C=C/c1ccc([N+](=O)[O-])cc1	–	–	–	–	–	–	·	·	·	·
CCC(Sc1nc2n[nH]c(C)c2c(=N)n1-c1cccc(Cl)c1)C(=O)NCCOC (configuration not stated)	–	–	–	–	–	–	·	·	·	·
CCCCc1cc(=O)oc2cc(OC(C)C(=O)NCCN3CCOCC3)c(Cl)cc12 (configuration not stated)	–	–	–	–	–	–	·	·	·	·
Cc1cc2c(c(=O)n1Cc1ccccn1)C(c1ccc3c(c1)OCO3)C(C#N)=C(N)O2 (configuration not stated)	–	–	106	–	–	–	–	–	–	–

Compound activity from PubChem BioAssay.
